According to ChEMBL document CHEMBL4680065, “Pharmacophore-based screening of diamidine small molecule inhibitors for protein arginine methyltransferases” (RSC Med Chem, 2021):
Activity calls are given as the source filed them. The calls are words filed in the database; no cut-off is given here.

Tests used:
[1] = molecular target: T1, Histone-arginine methyltransferase CARM1 (Homo sapiens, UniProt Q86X55); experiment: Inhibition of recombinant GST-tagged CARM1 (unknown origin) expressed in Escherichia coli using […] incubated for 120 mins in presence of [3H]-SAM cofactor by radioactive filter plate assay
T1 sequence (Q86X55 whole entry): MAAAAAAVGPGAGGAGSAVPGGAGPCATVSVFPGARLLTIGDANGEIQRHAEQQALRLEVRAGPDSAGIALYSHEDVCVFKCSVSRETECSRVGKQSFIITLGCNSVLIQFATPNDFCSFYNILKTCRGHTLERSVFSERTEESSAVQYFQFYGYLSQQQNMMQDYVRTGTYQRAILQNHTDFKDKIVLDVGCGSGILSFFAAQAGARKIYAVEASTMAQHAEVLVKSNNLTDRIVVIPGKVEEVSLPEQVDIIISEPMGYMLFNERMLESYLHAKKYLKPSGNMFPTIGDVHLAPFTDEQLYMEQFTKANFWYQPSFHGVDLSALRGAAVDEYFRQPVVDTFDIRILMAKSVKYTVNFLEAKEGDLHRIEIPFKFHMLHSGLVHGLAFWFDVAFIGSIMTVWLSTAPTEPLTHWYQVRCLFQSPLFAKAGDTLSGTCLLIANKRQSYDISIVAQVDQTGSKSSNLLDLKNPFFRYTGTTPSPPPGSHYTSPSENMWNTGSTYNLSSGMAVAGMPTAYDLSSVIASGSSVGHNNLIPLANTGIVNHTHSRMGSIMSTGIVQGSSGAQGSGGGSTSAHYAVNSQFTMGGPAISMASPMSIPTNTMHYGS

MEG-01 = experiment: Antiproliferative activity against human MEG-01 cells assessed as inhibition of cell growth measured after 72 hrs by CellTiter-Glo assay; type: functional, cell-based; conditions: MEG-01, 72 h
Procedure, shortened: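 Cells were cultured with the test agent, serially diluted, for 72 h. The control received the same amount of DMSO. Cell viability was then measured, and IC50 values were taken from sensitivity curves.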

[2] = molecular target: T2, Protein arginine N-methyltransferase 1 (Homo sapiens, UniProt Q99873); experiment: Inhibition of PRMT1 in human MEG-01 cells assessed as reduction in RBM15 total asymmetric arginine methylation level at 100 to 200 nM measured after 24 hrs by immunoblotting analysis; type: cell-based; conditions: dose 100-200 nM
T2 sequence (Q99873 whole entry, looked up): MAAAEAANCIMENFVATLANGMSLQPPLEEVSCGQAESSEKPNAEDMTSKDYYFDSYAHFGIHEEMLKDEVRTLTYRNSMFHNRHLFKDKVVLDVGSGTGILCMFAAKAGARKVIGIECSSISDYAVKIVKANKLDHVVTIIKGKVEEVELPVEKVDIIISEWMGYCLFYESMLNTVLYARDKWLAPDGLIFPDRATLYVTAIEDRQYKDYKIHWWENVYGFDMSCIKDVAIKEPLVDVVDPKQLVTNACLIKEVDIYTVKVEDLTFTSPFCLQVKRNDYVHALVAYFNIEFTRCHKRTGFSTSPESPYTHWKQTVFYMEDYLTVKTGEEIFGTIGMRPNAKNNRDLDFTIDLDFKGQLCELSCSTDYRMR
Procedure, shortened: (§1)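 MEG01 cells were cultured for 24 h with the inhibitor (100 nM, 200 nM) or with DMSO control. Cell extracts were resolved by SDS-PAGE and immunoblotted with anti-methyl-RBM15 antibody and the pan-asymmetric methylation antibody α-Asym24. Equal loading was checked by Ponceau S staining.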

[3] = molecular target: T3, Protein arginine N-methyltransferase 6 (Homo sapiens, UniProt Q96LA8); experiment: Inhibition of PRMT6 (unknown origin) using biotin-labeled SMD1 as substrate incubated for 30 mins in presence of [3H]-SAM cofactor by scintillation proximity assay
Target sequence in this assay (Q96LA8 whole entry): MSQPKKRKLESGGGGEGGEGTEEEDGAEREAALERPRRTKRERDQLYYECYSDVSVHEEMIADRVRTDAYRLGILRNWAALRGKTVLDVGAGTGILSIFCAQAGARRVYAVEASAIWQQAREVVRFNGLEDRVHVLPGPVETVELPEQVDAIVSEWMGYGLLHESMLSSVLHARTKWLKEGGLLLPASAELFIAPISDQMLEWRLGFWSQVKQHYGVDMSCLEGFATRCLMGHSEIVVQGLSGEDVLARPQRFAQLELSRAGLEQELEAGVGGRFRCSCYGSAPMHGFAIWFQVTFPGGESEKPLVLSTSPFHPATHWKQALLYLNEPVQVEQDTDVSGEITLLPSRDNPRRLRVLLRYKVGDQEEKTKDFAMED

[4] = molecular target: T2, Protein arginine N-methyltransferase 1; experiment: Inhibition of PRMT1 in human MEG-01 cells assessed as reduction in RBM15 methylation level measured after 24 hrs by immunoblotting analysis; type: cell-based; procedure, shortened: as §1
PRMT5/MEP50 complex = PRMT5/MEP50 complex (Homo sapiens, UniProt O14744); experiment: Inhibition of PRMT5/MEP50 (unknown origin) using biotin-labeled histone H4-20 peptide as substrate incubated for 8 mins in presence of [3H]-SAM cofactor by scintillation proximity assay; type: protein-complex assay
PRMT5/MEP50 complex, sequence (O14744 whole entry): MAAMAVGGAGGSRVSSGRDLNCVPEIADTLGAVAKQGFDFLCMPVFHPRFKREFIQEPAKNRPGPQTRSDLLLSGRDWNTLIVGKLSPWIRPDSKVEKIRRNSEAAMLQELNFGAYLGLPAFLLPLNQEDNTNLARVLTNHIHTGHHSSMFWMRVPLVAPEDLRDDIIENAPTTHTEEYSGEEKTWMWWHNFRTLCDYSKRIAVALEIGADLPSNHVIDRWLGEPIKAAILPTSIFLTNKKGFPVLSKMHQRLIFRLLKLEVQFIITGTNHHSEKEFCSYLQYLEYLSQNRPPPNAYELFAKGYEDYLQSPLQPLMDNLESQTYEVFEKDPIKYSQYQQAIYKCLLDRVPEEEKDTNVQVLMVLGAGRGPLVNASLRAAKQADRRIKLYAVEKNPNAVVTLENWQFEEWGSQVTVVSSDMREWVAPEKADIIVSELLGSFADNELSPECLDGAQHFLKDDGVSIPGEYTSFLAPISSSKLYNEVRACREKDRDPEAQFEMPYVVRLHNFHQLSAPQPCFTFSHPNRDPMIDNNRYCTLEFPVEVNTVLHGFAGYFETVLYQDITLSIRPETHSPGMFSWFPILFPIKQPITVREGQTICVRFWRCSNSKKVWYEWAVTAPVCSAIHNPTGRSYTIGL
PRMT5/MEP50 complex, sequence (Q9BQA1 whole entry, further chain): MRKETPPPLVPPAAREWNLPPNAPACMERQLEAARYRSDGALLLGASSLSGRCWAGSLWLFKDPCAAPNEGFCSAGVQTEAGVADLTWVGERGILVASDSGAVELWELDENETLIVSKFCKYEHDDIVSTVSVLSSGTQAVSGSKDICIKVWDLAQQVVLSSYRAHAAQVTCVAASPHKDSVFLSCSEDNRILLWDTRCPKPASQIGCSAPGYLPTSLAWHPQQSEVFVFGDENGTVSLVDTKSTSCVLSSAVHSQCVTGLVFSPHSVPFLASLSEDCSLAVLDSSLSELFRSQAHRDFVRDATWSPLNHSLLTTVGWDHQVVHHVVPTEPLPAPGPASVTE
Procedure, shortened: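 Part of a methyltransferase selectivity panel. Test compound was serially diluted into a mixture of enzyme, [3H]-SAM cofactor and substrate. Methylated substrate was quantified by scintillation proximity assay. Reactions were held at initial-rate conditions with substrate turnover under 10%, and substrate concentrations were near Km.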

[5] = molecular target: T4, Protein arginine N-methyltransferase 7 (Homo sapiens) (UniProt Q9NVM4); experiment: Inhibition of recombinant GST-tagged PRMT7 (unknown origin) expressed in Escherichia coli assessed as residual activity at 10 uM using biotin-labeled SMD1 as substrate incubated for 120 mins in presence of [3H]-SAM cofactor by scintillation proximity assay relative to control
T4 sequence (whole entry): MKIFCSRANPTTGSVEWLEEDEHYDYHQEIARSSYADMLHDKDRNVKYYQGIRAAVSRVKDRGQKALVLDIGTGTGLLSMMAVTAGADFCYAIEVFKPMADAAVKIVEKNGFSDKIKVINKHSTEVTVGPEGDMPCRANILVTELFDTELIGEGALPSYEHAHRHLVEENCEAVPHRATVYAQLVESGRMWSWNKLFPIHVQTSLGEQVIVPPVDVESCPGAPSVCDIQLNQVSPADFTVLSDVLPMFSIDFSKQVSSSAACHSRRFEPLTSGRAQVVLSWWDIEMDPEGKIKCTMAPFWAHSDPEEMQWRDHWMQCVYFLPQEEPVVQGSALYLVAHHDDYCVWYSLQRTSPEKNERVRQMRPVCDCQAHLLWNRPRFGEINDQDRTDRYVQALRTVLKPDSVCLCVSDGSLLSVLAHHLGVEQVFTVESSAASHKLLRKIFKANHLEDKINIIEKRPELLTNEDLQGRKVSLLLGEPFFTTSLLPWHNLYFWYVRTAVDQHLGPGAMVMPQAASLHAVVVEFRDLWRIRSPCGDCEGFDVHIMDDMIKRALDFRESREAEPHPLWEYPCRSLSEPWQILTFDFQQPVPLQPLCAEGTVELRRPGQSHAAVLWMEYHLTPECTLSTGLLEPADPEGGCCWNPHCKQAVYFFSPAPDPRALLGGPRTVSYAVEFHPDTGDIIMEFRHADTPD
Procedure, shortened: (§2)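 Single-point profiling used 10 μM inhibitor added to the enzyme, [3H]-SAM and substrate mixture. Methylated substrate was quantified by scintillation proximity assay. Reactions were held at initial rate, with yield under 10% and substrate near Km. Enzyme, [3H]-SAM and substrate final levels are given in the supplement.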

[6] = molecular target: T3, Protein arginine N-methyltransferase 6; experiment: Inhibition of PRMT6 (unknown origin) assessed as residual activity at 10 uM using biotin-labeled SMD1 as substrate incubated for 30 mins in presence of [3H]-SAM cofactor by scintillation proximity assay relative to control; procedure, shortened: as §2
Target sequence in this assay (Q96LA8 whole entry, looked up): as the sequence (Q96LA8 whole entry) above

[7] = molecular target: T5, Histone-arginine methyltransferase CARM1 (Homo sapiens) (UniProt Q86X55); experiment: Inhibition of recombinant GST-tagged CARM1 (unknown origin) expressed in Escherichia coli assessed as residual activity at 10 uM using histone H3.3 peptide as substrate incubated for 120 mins in presence of [3H]-SAM cofactor by radioactive filter plate assay relative to control
T5 sequence (whole entry): T1 sequence (Q86X55 whole entry)

[8] = molecular target: PRMT5/MEP50 complex (Homo sapiens) (UniProt O14744+Q9BQA1); experiment: Inhibition of PRMT5/MEP50 (unknown origin) assessed as residual activity at 10 uM using biotin-labeled histone H4-20 peptide as substrate incubated for 8 mins in presence of [3H]-SAM cofactor by scintillation proximity assay relative to control; type: protein-complex assay; procedure, shortened: as §2

SMILES: N=C(N)c1ccc(Nc2ccc(-c3cc4ccc(C(=N)N)cc4[nH]3)cc2)cc1
- IC50 [1]: 27.6 µM
- IC50 (MEG-01): 1.03 µM
- inhibition [2]: Active
- IC50 [3]: 2.8 µM
- inhibition [4]: Dose-dependent effect
- IC50 (PRMT5/MEP50 complex): 6.8 µM
- Activity [5]: 32.1%
- Activity [6]: 22.9%
- Activity [7]: 50.7%
- Activity [8]: 35.1%
